RAD52 inh: blocks human RAD52 DNA annealing. P43351. recombinant RAD52 DNA annealing, FRET fluorescence. 360,000 compounds, 0.46% hits. inhibition, % at 18.7 µM;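 active means every replicate showing at least 50% inhibition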
Neddyl block: cullin neddylation inhibition; P61081+Q13564; AID 651699; calls only at 25 µM; TR-FRET cullin neddylation, biochemical; 360,000 compounds, 0.58% hits; in the data active means inhibition above about 36%
RAD54 branch: RAD54 (human) branch migration inhibition; inhibition, % at 10.4 µM; Q92698; 360,000 compounds, 0.14% hits; RAD54 Holliday junction branch migration, FAM/BHQ fluorescence; AID 602329;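 active means mean normalized replicate activity at least 40 and at least half of replicates scoring 40 or more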;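 further: inhibitors cause a drop in the FAM fluorescence signal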
Target sequence (Q92698 whole entry, looked up): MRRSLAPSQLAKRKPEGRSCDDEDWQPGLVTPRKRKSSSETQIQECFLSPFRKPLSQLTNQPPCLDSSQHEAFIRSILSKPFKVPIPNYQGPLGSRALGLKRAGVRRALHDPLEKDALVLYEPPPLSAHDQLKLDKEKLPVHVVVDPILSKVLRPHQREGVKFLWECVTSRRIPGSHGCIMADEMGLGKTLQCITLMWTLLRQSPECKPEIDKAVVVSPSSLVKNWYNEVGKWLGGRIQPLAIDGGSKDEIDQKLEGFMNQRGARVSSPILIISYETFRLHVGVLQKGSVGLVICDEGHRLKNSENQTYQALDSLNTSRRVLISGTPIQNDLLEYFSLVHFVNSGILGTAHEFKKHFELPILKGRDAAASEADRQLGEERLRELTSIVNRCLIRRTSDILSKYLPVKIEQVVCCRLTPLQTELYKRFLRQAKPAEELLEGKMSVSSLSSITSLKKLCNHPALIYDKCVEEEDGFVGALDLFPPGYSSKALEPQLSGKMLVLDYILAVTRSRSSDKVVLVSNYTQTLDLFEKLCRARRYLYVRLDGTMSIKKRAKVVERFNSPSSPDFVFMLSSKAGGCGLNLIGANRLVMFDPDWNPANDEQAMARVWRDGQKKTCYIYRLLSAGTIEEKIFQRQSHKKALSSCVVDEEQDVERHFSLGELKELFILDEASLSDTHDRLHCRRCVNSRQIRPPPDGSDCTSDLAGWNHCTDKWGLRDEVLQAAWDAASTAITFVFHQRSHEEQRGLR
FID counter: counter-screen for HCV NS3 helicase inhibitors: DNA intercalator displacement | inhibition, % at 7.9 µM | DNA fluorescent intercalator displacement, fluorescence | 290,000 compounds, 0.17% hits | AID 1845; in the data active means inhibition above about 37%;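 further: higher means more ethidium bromide displaced from hairpin DNA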
Apaf-1 inh: inhibitors of human Apaf-1 apoptosome; 330,000 compounds, 0.71% hits; inhibition, % at 20 µM; reconstituted apoptosome caspase-3 activity, DEVD-Rh110 fluorescence; O14727; active means inhibition of at least 40% at 20 µM
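Assay system: Apoptosome proteins | Medium: pH 7.5 Hepes buffer with CHAPS, BSA, DTT | Also added: Cytochrome c and DEVD-Rh110 substrate | Times: 30 min plus 50 min, RT | Detection: Rhodamine 110 fluorescence at Ex 480/Em 540 nm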
UBC13 polyUb: blocks human UBC13 polyubiquitin chain formation | AID 485273 | 330,000 compounds, 0.47% hits | P61088 | TR-FRET | inhibition, % at 20 µM; in the data active means inhibition above about 45%, passing the limit was not always enough
Neddyl conf: confirmation of human cullin neddylation inhibitors; shares compounds with Neddyl block; TR-FRET cullin neddylation biochemical assay; calls only at 25 µM; 1,800 compounds, 13% hits; AID 652217; in the data active means inhibition above about 40%;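 further: neddylation substrate is the cullin 1 ring ligase complex with SKP2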
Calls only; 0 = inactive; - = no result given; + = active, no number; ! = not confirmed by another sample. The list is not random: actives were taken first. Their share in the collection is about 1.6%.

SMILES	RAD52 inh	Neddyl block	RAD54 branch	FID counter	Apaf-1 inh	UBC13 polyUb	Neddyl conf
CCN(CC)CCNC(=O)Cn1c(-c2ccccn2)nc2ccccc21	0	+	0	0	0	0	+
COc1ccc(CC(=O)N/N=C\c2cc(Br)c(O)c(Br)c2)cc1	0	+	0	0	0	0	+
C[C@@]12CCC=C[C@H]1[C@H](c1ccc3ccccc3c1)N(Cc1ccccc1)C2=O	0	0	0	-	0	0	-
CCCNC(=O)N1C[C@H](O)COC[C@@H]2O[C@H](CC(=O)N3CCOCC3)CC[C@H]21	0	-	0	-	-	-	-
CCCNC(=O)c1sc2c(c1C(=O)Nc1ccccn1)CCCC2	0	+	0	0	0	0	0
CCNCc1cc(Br)c(OCC(=O)Nc2ccccc2)c(OC)c1	-	0	0	0	0	0	-
NC(N)=NC(=O)c1nc(Cl)c(N)nc1N	0	+!	0	0	0	0	0
CC(C)CN(C(=O)COC(=O)c1ccccc1NCc1ccco1)c1c(N)n(Cc2ccccc2)c(=O)[nH]c1=O	0	+	0	-	0	0	0
Cc1[nH]c2ccc(C(=O)OC(C)C(=O)N(C)c3ccccc3)cc2c1C (stereo not drawn)	-	+	0	-	0	0	0
COc1ccc(Nc2oc(COc3ccccc3OC)nc2C#N)cc1	0	+	-	0	0	0	0
Cc1ccc(S(=O)(=O)Nc2ccc3c(c2)C(=O)N([C@@H](C)CO)C[C@@H](C)[C@H](CN(C)C(=O)CCC(F)(F)F)OCCCC[C@@H](C)O3)cc1	0	-	0	-	-	-	-
Cc1noc(C)c1NC(=O)N(C)C[C@@H]1Oc2ccc(NC(=O)C3CC3)cc2C(=O)N([C@@H](C)CO)C[C@@H]1C	0	-	0	-	-	-	-
CCC(=O)Nc1cc2c(C)cc(=O)oc2cc1C	-	+	0	0	0	0	-
O=c1ccc2cc3c(-c4ccccc4)coc3cc2o1	0	+	0	0	0	0	0
Clc1ccc(C2=NCCN2)cc1	0	0	-	0	0	0	-
Cc1cccc2cc(C#N)c(N3CCN(C)CC3)nc12	-	0	0	0	0	0	-
O=S1(=O)Nc2c(ccc3cccnc23)-c2ccccc21	-	+	0	0	0	0	-
Cn1cccc1/C=C1\SC(=S)N(NC(=O)c2ccccc2O)C1=O	0	0	-	0	0	0	-
CO[C@@H]1CN(C)C(=O)c2cc(NS(=O)(=O)c3cccc(C)c3)ccc2OC[C@@H](C)NC[C@@H]1C	0	-	0	-	-	-	-
Cc1[nH]n(-c2ccccc2)c(=O)c1C(c1ccccc1[N+](=O)[O-])C(C#N)C#N (stereo not drawn)	0	0	0	0	0	0	-
COc1ccc(S(=O)(=O)N(CC(=O)O)c2ccccn2)cc1	-	+	0	0	0	0	0
Cc1ccc(S(=O)(=O)NC[C@H]2CC[C@@H]3[C@@H](CN3C(=O)CN(C)C)O2)cc1	0	-	-	-	-	-	-
CN(C)CC/C=C1/c2cc(F)ccc2CSc2ccc(F)cc21	-	0	-	0	0	0	-
CN(c1ccccc1)S(=O)(=O)c1cccc(NC(=O)C2=NN(c3ccccc3)C(=O)CC2)c1	0	+	0	-	0	0	0
O=C(N/N=C/c1cnc(N2CCCCC2)s1)c1ccc(Cl)cc1	0	+	-	0	0	0	+
SMILES	RAD52 inh	Neddyl block	RAD54 branch	FID counter	Apaf-1 inh	UBC13 polyUb	Neddyl conf
CCn1cc(C(=O)O)c(=O)c2cc(F)c(N3CCN(C(=S)NC(=O)c4ccc(F)cc4)CC3)cc21	0	0	0	0	0	0	-
COC(=O)c1sc(-c2ccc(Cl)cc2)cc1NC(=O)c1ccccc1C(=O)O	0	0	-	0	0	0	-
C[C@@H]1CCCCO[C@@H](CN(C)Cc2ccccc2)[C@@H](C)CN([C@@H](C)CO)C(=O)c2cc(NC(=O)CCCN(C)C)ccc2O1	0	-	0	-	-	-	-
CCCOc1ccc(NC(=O)CC2Nc3ccccc3NC2=O)cc1 (stereo not drawn)	0	0	0	0	0	0	-
Cc1ccccc1S(=O)(=O)N1CCCCN2[C@H](CO)[C@@H](c3ccc(-c4ccccc4)cc3)[C@@H]2C1	0	-	0	-	-	-	-
NC(=O)c1nsc(C(=O)N(CCc2ccccc2)C(C(=O)NC2CCCC2)c2ccco2)c1N (stereo not drawn)	0	+	0	0	0	0	0
Cc1cc(/C=N/NC(=O)c2cccs2)c(C)n1-c1ccccc1	-	+	0	0	0	0	-
CO[C@@H]1CN(C)C(=O)c2ccc(NS(=O)(=O)c3ccc(F)cc3)cc2OC[C@@H](C)N(C(=O)NC(C)C)C[C@H]1C	0	-	0	-	-	-	-
COc1ccc(NC(=S)N/N=C2\CC(C)(C)Oc3ccc(O)cc32)cc1	0	+	-	0	0	0	0
COCCn1c(=N)c(S(=O)(=O)c2ccc(F)cc2)cc2c(=O)n3ccccc3nc21	0	+	0	0	0	0	0
COc1cc2ccccc2cc1C(=O)OCC(=O)N(CC(C)C)c1c(N)n(Cc2ccccc2)c(=O)[nH]c1=O	0	+	0	-	0	0	0
CC(=O)NC(C)c1cc(Cl)c2cccnc2c1O (stereo not drawn)	0	0	0	-	0	0	-
COc1cc(/C=C(\CC(=O)O)c2nc3ccccc3s2)ccc1OCC(=O)Nc1ccccc1F	0	+	0	-	-	-	0
C/C=C(\C)C(=O)NCCN1C2=NC[C@@H](C)N2C[C@@H]1Cc1ccc(OC)cc1	0	0	0	0	0	0	-
CC(C)(C)C1c2[nH]c3ccccc3c2CCN1Cc1cccc(OCCO)c1 (stereo not drawn)	0	+	0	0	0	0	0
O=C(CCn1cnc(-c2ccccc2)c1-c1ccccc1)N/N=C/c1ccccc1O	0	+	0	0	0	0	-
CO[C@@H]1CN(C)C(=O)c2ccc(NS(=O)(=O)c3ccccc3C)cc2OC[C@@H](C)N(S(C)(=O)=O)C[C@H]1C	0	-	0	-	-	-	-
O=C(O)c1cc(-c2ccc3c(c2)OCO3)nc2ccc(Cl)cc12	0	+	0	0	0	0	-
COc1ccc(/C=C2/SC(=S)N(c3ccc(S(=O)(=O)Nc4nccs4)cc3)C2=O)cc1	0	+	-	0	0	0	-
CCN(CC)c1ccc(/C=N/NC(=O)CC(C)C)cc1	0	+	0	0	0	0	+
COc1ccc(CCN(C)C(=O)CN2C(=O)NC3(CCCCC3C)C2=O)cc1OC (stereo not drawn)	0	+	-	-	0	0	0
NC(=O)c1nn(-c2ccccc2)nc1NC(=O)CN1CCCCC1	-	+	0	0	0	0	0
Cc1ccccc1S(=O)(=O)NCC[C@@H]1CC[C@H](NC(=O)C2CCCC2)[C@@H](CO)O1	0	-	0	-	-	-	-

Screens deposited in PubChem by several laboratories.
